{"source": "ChEMBL document CHEMBL1275521", "about": "“Fluoroquinolone enhances the mutation frequency for meropenem-selected carbapenem resistance in Pseudomonas aeruginosa, but use of the high-potency drug doripenem inhibits mutant formation” (2008)", "data": [{"test_system": "Pseudomonas aeruginosa", "test": "Antimicrobial activity against Pseudomonas aeruginosa PAO1 KTL1 harboring oprD, mexAB-oprM gene after 18 hrs by agar dilution method", "assay_type": "functional", "conditions": "PAO1 KTL1, 18 h", "units": {"MIC": "µg/mL"}, "values": [{"smiles": "CC1COc2c(N3CCN(C)CC3)c(F)cc3c(=O)c(C(=O)O)cn1c23", "note": "(centres undefined) [OFLOXACIN]", "MIC": 3.1}, {"smiles": "CCN1CCN(C(=O)N[C@@H](C(=O)N[C@@H]2C(=O)N3[C@@H]2SC(C)(C)[C@@H]3C(=O)O)c2ccccc2)C(=O)C1=O", "note": "[PIPERACILLIN]", "MIC": 12.5}]}, {"test_system": "Pseudomonas aeruginosa", "test": "Antimicrobial activity against Pseudomonas aeruginosa GP4KT11 harboring oprD gene after 18 hrs by agar dilution method", "conditions": "GP4KT11, 18 h", "units": {"MIC": "µg/mL"}, "values": [{"smiles": "CC1COc2c(N3CCN(C)CC3)c(F)cc3c(=O)c(C(=O)O)cn1c23", "note": "(centres undefined) [OFLOXACIN]", "MIC": 1.6}, {"smiles": "CCN1CCN(C(=O)N[C@@H](C(=O)N[C@@H]2C(=O)N3[C@@H]2SC(C)(C)[C@@H]3C(=O)O)c2ccccc2)C(=O)C1=O", "note": "[PIPERACILLIN]", "MIC": 100}]}, {"test_system": "Pseudomonas aeruginosa", "test": "Antimicrobial activity against wild-type Pseudomonas aeruginosa GP62 after 18 hrs by agar dilution method", "assay_type": "functional", "conditions": "GP62, 18 h", "in_short": "(§1)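 MICs by agar dilution following CLSI guidelines; plates incubated 18 h at 37°C.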", "units": {"MIC": "µg/mL"}, "values": [{"smiles": "CC1COc2c(N3CCN(C)CC3)c(F)cc3c(=O)c(C(=O)O)cn1c23", "note": "(centres undefined) [OFLOXACIN]", "MIC": 1.6}, {"smiles": "CCN1CCN(C(=O)N[C@@H](C(=O)N[C@@H]2C(=O)N3[C@@H]2SC(C)(C)[C@@H]3C(=O)O)c2ccccc2)C(=O)C1=O", "note": "[PIPERACILLIN]", "MIC": 100}]}, {"test_system": "Pseudomonas aeruginosa", "test": "Antimicrobial activity against Pseudomonas aeruginosa GP4KT111 harboring oprD,mexAB-oprM gene after 18 hrs by agar dilution method", "assay_type": "functional", "conditions": "GP4KT111, 18 h", "units": {"MIC": "µg/mL"}, "values": [{"smiles": "CC1COc2c(N3CCN(C)CC3)c(F)cc3c(=O)c(C(=O)O)cn1c23", "note": "(centres undefined) [OFLOXACIN]", "MIC": 6.3}, {"smiles": "CCN1CCN(C(=O)N[C@@H](C(=O)N[C@@H]2C(=O)N3[C@@H]2SC(C)(C)[C@@H]3C(=O)O)c2ccccc2)C(=O)C1=O", "note": "[PIPERACILLIN]", "MIC": 200}]}, {"test_system": "Pseudomonas aeruginosa", "test": "Antimicrobial activity against Pseudomonas aeruginosa PAO1 IPM46 harboring oprD gene after 18 hrs by agar dilution method", "assay_type": "functional", "conditions": "PAO1 IPM46, 18 h", "units": {"MIC": "µg/mL"}, "values": [{"smiles": "CC1COc2c(N3CCN(C)CC3)c(F)cc3c(=O)c(C(=O)O)cn1c23", "note": "(centres undefined) [OFLOXACIN]", "MIC": 0.8}, {"smiles": "CCN1CCN(C(=O)N[C@@H](C(=O)N[C@@H]2C(=O)N3[C@@H]2SC(C)(C)[C@@H]3C(=O)O)c2ccccc2)C(=O)C1=O", "note": "[PIPERACILLIN]", "MIC": 3.1}]}, {"test_system": "Pseudomonas aeruginosa", "test": "Antimicrobial activity against wild-type Pseudomonas aeruginosa GP37 after 18 hrs by agar dilution method", "assay_type": "functional", "conditions": "GP37, 18 h", "in_short": "as §1", "units": {"MIC": "µg/mL"}, "values": [{"smiles": "CC1COc2c(N3CCN(C)CC3)c(F)cc3c(=O)c(C(=O)O)cn1c23", "note": "(centres undefined) [OFLOXACIN]", "MIC": 1.6}, {"smiles": "CCN1CCN(C(=O)N[C@@H](C(=O)N[C@@H]2C(=O)N3[C@@H]2SC(C)(C)[C@@H]3C(=O)O)c2ccccc2)C(=O)C1=O", "note": "[PIPERACILLIN]", "MIC": 100}]}, {"test_system": "Pseudomonas aeruginosa", "test": "Antimicrobial activity against Pseudomonas aeruginosa GP61KT51 harboring oprD,mexAB-oprM gene after 18 hrs by agar dilution method", "assay_type": "functional", "conditions": "GP61KT51, 18 h", "units": {"MIC": "µg/mL"}, "values": [{"smiles": "CC1COc2c(N3CCN(C)CC3)c(F)cc3c(=O)c(C(=O)O)cn1c23", "note": "(centres undefined) [OFLOXACIN]", "MIC": 6.3}, {"smiles": "CCN1CCN(C(=O)N[C@@H](C(=O)N[C@@H]2C(=O)N3[C@@H]2SC(C)(C)[C@@H]3C(=O)O)c2ccccc2)C(=O)C1=O", "note": "[PIPERACILLIN]", "MIC": 12.5}]}, {"test_system": "Pseudomonas aeruginosa", "test": "Antimicrobial activity against wild-type Pseudomonas aeruginosa GP20 after 18 hrs by agar dilution method", "assay_type": "functional", "conditions": "GP20, 18 h", "in_short": "as §1", "units": {"MIC": "µg/mL"}, "values": [{"smiles": "CC1COc2c(N3CCN(C)CC3)c(F)cc3c(=O)c(C(=O)O)cn1c23", "note": "(centres undefined) [OFLOXACIN]", "MIC": 1.6}, {"smiles": "CCN1CCN(C(=O)N[C@@H](C(=O)N[C@@H]2C(=O)N3[C@@H]2SC(C)(C)[C@@H]3C(=O)O)c2ccccc2)C(=O)C1=O", "note": "[PIPERACILLIN]", "MIC": 100}]}, {"test_system": "Pseudomonas aeruginosa", "test": "Antimicrobial activity against Pseudomonas aeruginosa PAO1 SO20 harboring mexAB-oprM gene after 18 hrs by agar dilution method", "assay_type": "functional", "conditions": "PAO1 SO20, 18 h", "units": {"MIC": "µg/mL"}, "values": [{"smiles": "CC1COc2c(N3CCN(C)CC3)c(F)cc3c(=O)c(C(=O)O)cn1c23", "note": "(centres undefined) [OFLOXACIN]", "MIC": 3.1}, {"smiles": "CCN1CCN(C(=O)N[C@@H](C(=O)N[C@@H]2C(=O)N3[C@@H]2SC(C)(C)[C@@H]3C(=O)O)c2ccccc2)C(=O)C1=O", "note": "[PIPERACILLIN]", "MIC": 12.5}]}, {"test_system": "Pseudomonas aeruginosa", "test": "Antimicrobial activity against Pseudomonas aeruginosa PAO1 after 18 hrs by agar dilution method", "assay_type": "functional", "conditions": "PAO1, 18 h", "in_short": "as §1", "units": {"MIC": "µg/mL"}, "values": [{"smiles": "CC1COc2c(N3CCN(C)CC3)c(F)cc3c(=O)c(C(=O)O)cn1c23", "note": "(centres undefined) [OFLOXACIN]", "MIC": 0.8}, {"smiles": "CCN1CCN(C(=O)N[C@@H](C(=O)N[C@@H]2C(=O)N3[C@@H]2SC(C)(C)[C@@H]3C(=O)O)c2ccccc2)C(=O)C1=O", "note": "[PIPERACILLIN]", "MIC": 3.1}]}, {"test_system": "Pseudomonas aeruginosa", "test": "Antimicrobial activity against wild-type Pseudomonas aeruginosa GP61 after 18 hrs by agar dilution method", "assay_type": "functional", "conditions": "GP61, 18 h", "in_short": "as §1", "units": {"MIC": "µg/mL"}, "values": [{"smiles": "CC1COc2c(N3CCN(C)CC3)c(F)cc3c(=O)c(C(=O)O)cn1c23", "note": "(centres undefined) [OFLOXACIN]", "MIC": 1.6}, {"smiles": "CCN1CCN(C(=O)N[C@@H](C(=O)N[C@@H]2C(=O)N3[C@@H]2SC(C)(C)[C@@H]3C(=O)O)c2ccccc2)C(=O)C1=O", "note": "[PIPERACILLIN]", "MIC": 3.1}]}, {"test_system": "Pseudomonas aeruginosa", "test": "Antimicrobial activity against wild-type Pseudomonas aeruginosa GP4 after 18 hrs by agar dilution method", "assay_type": "functional", "conditions": "GP4, 18 h", "in_short": "as §1", "units": {"MIC": "µg/mL"}, "values": [{"smiles": "CC1COc2c(N3CCN(C)CC3)c(F)cc3c(=O)c(C(=O)O)cn1c23", "note": "(centres undefined) [OFLOXACIN]", "MIC": 1.6}, {"smiles": "CCN1CCN(C(=O)N[C@@H](C(=O)N[C@@H]2C(=O)N3[C@@H]2SC(C)(C)[C@@H]3C(=O)O)c2ccccc2)C(=O)C1=O", "note": "[PIPERACILLIN]", "MIC": 100}]}, {"test_system": "Pseudomonas aeruginosa", "test": "Antimicrobial activity against Pseudomonas aeruginosa PAO1 KTL harboring oprD gene after 18 hrs by agar dilution method", "assay_type": "functional", "conditions": "not given", "in_short": "(§2)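 Carbapenem-resistant mutants were isolated on carbapenem-containing AB3 agar after 10^6-fold dilution and broth culture, with or without ciprofloxacin or ofloxacin. Randomly picked colonies were checked for MIC by agar dilution following CLSI guidelines, with 18 h incubation at 37°C. PAO1KTL and PAO1KTS came from meropenem selection without fluoroquinolone.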", "units": {"MIC": "µg/mL"}, "values": [{"smiles": "CC1COc2c(N3CCN(C)CC3)c(F)cc3c(=O)c(C(=O)O)cn1c23", "note": "(centres undefined) [OFLOXACIN]", "MIC": 0.8}, {"smiles": "CCN1CCN(C(=O)N[C@@H](C(=O)N[C@@H]2C(=O)N3[C@@H]2SC(C)(C)[C@@H]3C(=O)O)c2ccccc2)C(=O)C1=O", "note": "[PIPERACILLIN]", "MIC": 3.1}]}, {"test_system": "Pseudomonas aeruginosa", "test": "Antimicrobial activity against Pseudomonas aeruginosa GP20KT21 harboring oprD gene after 18 hrs by agar dilution method", "assay_type": "functional", "conditions": "GP20KT21, 18 h", "in_short": "as §2", "units": {"MIC": "µg/mL"}, "values": [{"smiles": "CC1COc2c(N3CCN(C)CC3)c(F)cc3c(=O)c(C(=O)O)cn1c23", "note": "(centres undefined) [OFLOXACIN]", "MIC": 1.6}, {"smiles": "CCN1CCN(C(=O)N[C@@H](C(=O)N[C@@H]2C(=O)N3[C@@H]2SC(C)(C)[C@@H]3C(=O)O)c2ccccc2)C(=O)C1=O", "note": "[PIPERACILLIN]", "MIC": 100}]}, {"test_system": "Pseudomonas aeruginosa", "test": "Antimicrobial activity against Pseudomonas aeruginosa PAO1 KTS harboring mexAB-oprM gene after 18 hrs by agar dilution method", "assay_type": "functional", "conditions": "not given", "in_short": "as §2", "units": {"MIC": "µg/mL"}, "values": [{"smiles": "CC1COc2c(N3CCN(C)CC3)c(F)cc3c(=O)c(C(=O)O)cn1c23", "note": "(centres undefined) [OFLOXACIN]", "MIC": 3.1}, {"smiles": "CCN1CCN(C(=O)N[C@@H](C(=O)N[C@@H]2C(=O)N3[C@@H]2SC(C)(C)[C@@H]3C(=O)O)c2ccccc2)C(=O)C1=O", "note": "[PIPERACILLIN]", "MIC": 12.5}]}, {"test_system": "Pseudomonas aeruginosa", "test": "Antimicrobial activity against Pseudomonas aeruginosa GP62KT41 harboring oprD gene after 18 hrs by agar dilution method", "assay_type": "functional", "conditions": "GP62KT41, 18 h", "in_short": "as §2", "units": {"MIC": "µg/mL"}, "values": [{"smiles": "CC1COc2c(N3CCN(C)CC3)c(F)cc3c(=O)c(C(=O)O)cn1c23", "note": "(centres undefined) [OFLOXACIN]", "MIC": 1.6}, {"smiles": "CCN1CCN(C(=O)N[C@@H](C(=O)N[C@@H]2C(=O)N3[C@@H]2SC(C)(C)[C@@H]3C(=O)O)c2ccccc2)C(=O)C1=O", "note": "[PIPERACILLIN]", "MIC": 100}]}, {"test_system": "Pseudomonas aeruginosa", "test": "Antimicrobial activity against Pseudomonas aeruginosa GP37KT31 harboring oprD gene after 18 hrs by agar dilution method", "assay_type": "functional", "conditions": "GP37KT31, 18 h", "in_short": "as §2", "units": {"MIC": "µg/mL"}, "values": [{"smiles": "CC1COc2c(N3CCN(C)CC3)c(F)cc3c(=O)c(C(=O)O)cn1c23", "note": "(centres undefined) [OFLOXACIN]", "MIC": 1.6}, {"smiles": "CCN1CCN(C(=O)N[C@@H](C(=O)N[C@@H]2C(=O)N3[C@@H]2SC(C)(C)[C@@H]3C(=O)O)c2ccccc2)C(=O)C1=O", "note": "[PIPERACILLIN]", "MIC": 100}]}]}
